Measured values taken from ChEMBL document CHEMBL1121938, “Hypocholesterolemic and antiaggregatory properties of 2-hydroxytetronic acid redox analogues an their relationship to clofibric acid” (1982).

Key:
[1] = system: Rattus norvegicus; assay: Effect of compound was measured on serum total triglycerides in male Dawley rats at the dose of 0.4 mmol/kg (day-1); type: functional, organism-based
Method in brief: (§1)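 Serum triglycerides were measured with an enzymatic triglyceride reagent on a bichromatic analyzer. Rats were male Sprague-Dawley (180-210 g) fed a high-cholesterol diet, n = 6 per group, dosed orally twice daily for 14 days in 0.25% methylcellulose or vehicle. They were fasted 16-18 h before blood collection on days -1, +4, +7, +10 (orbital plexus, light ether) and +14 (aorta). Analysis was repeated-measures ANOVA with Duncan's test.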

[2] = system: Rattus norvegicus; assay: Effect of compound was measured on serum total cholesterol in male Dawley rats at the dose of 0.4 mmol/kg (day+10).; type: functional, organism-based
Method in brief: (§2)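 Serum total cholesterol was measured enzymatically on a bichromatic analyzer. Serum was separated after clotting on ice (2000g, 10 min), held at 4 °C and assayed within 48 h. Rats were male Sprague-Dawley on a high-cholesterol diet, n = 6, dosed orally twice daily for 14 days in 0.25% methylcellulose (1.0 mL/100 g). They were fasted 16-18 h before each bleed. Results are in mg/dL ± SD.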

[3] = system: Rattus norvegicus; assay: Effect of compound was measured on serum total cholesterol in male Dawley rats at the dose of 0.4 mmol/kg (day+14).; type: functional, organism-based; method in brief: as §2
[4] = system: Rattus norvegicus; assay: Effect of compound was measured on serum alpha-lipoprotein in male Dawley rats at the dose of 0.2 mmol/kg (day+14).; type: functional
Method in brief: (§3)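 Male Sprague-Dawley rats (180-210 g) fed a high-cholesterol diet for 1 week before and throughout dosing. Groups of n = 6 were dosed orally twice daily for 14 days in 0.25% methylcellulose, with vehicle controls. Rats were fasted 16-18 h before orbital bleeds on days -1, +4, +7 and +10, and by aortic exsanguination on day +14. Serum α-lipoprotein cholesterol was measured by polyanionic precipitation, in mg/dL ± SD.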

[5] = Effect of compound was measured on serum heparin-MnCl2 precipated ipoprotein Dawley rats at 0.2 mmol/kg dose(day+14).; type: functional
Method in brief: (§4)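 Cholesterol-fed male Sprague-Dawley rats, n = 6 per group, given compound or 0.25% methylcellulose orally twice daily for 14 days, and fasted 16-18 h before each bleed (days -1, +4, +7, +10, +14). Heparin-MnCl2 precipitable lipoprotein cholesterol was taken as serum total cholesterol minus α-lipoprotein cholesterol. It is reported as a ratio to α-LP cholesterol ± SD. Analysis was ANOVA with repeated measures and Duncan's test.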

[6] = system: Rattus norvegicus; assay: Effect of compound was measured on serum total triglycerides in male Dawley rats at the dose of 0.2 mmol/kg (day+4).; type: functional, organism-based; method in brief: as §1
[7] = system: Rattus norvegicus; assay: Effect of compound was measured on serum total cholesterol in male Dawley rats at the dose of 0.4 mmol/kg (day+7).; type: functional, organism-based; method in brief: as §2
[8] = system: Rattus norvegicus; assay: Effect of compound was measured on serum total triglycerides in male Dawley rats at the dose of 0.2 mmol/kg (day+10).; type: functional, organism-based; method in brief: as §1
[9] = system: Rattus norvegicus; assay: Effect of compound was measured on serum alpha-lipoprotein in male Dawley rats at the dose of 0.2 mmol/kg (day+4).; type: functional; method in brief: as §3
[10] = system: Rattus norvegicus; assay: Effect of compound was measured on serum total cholesterol in male Dawley rats at the dose of 0.2 mmol/kg (day-1).; type: functional, organism-based; method in brief: as §2
[11] = Effect of compound was measured on serum heparin-MnCl2 precipated ipoprotein Dawley rats at 0.4 mmol/kg dose(day+10).; type: functional; method in brief: as §4
[12] = system: Rattus norvegicus; assay: Effect of compound was measured on serum alpha-lipoprotein in male Dawley rats at the dose of 0.2 mmol/kg (day-1).; type: functional; method in brief: as §3
[13] = system: Rattus norvegicus; assay: Effect of compound was measured on serum total triglycerides in male Dawley rats at the dose of 0.4 mmol/kg (day+10).; type: functional, organism-based; method in brief: as §1
[14] = Effect of compound was measured on serum heparin-MnCl2 precipated ipoprotein Dawley rats at 0.2 mmol/kg dose(day+7).; type: functional; method in brief: as §4
[15] = system: Rattus norvegicus; assay: Effect of compound was measured on serum total triglycerides in male Dawley rats at the dose of 0.2 mmol/kg (day+14).; type: functional, organism-based; method in brief: as §1
[16] = system: Rattus norvegicus; assay: Effect of compound on liver TG levels in male Dawley rats at the dose of 0.4 mmol/kg; type: functional; parameters: unit: g/100 g wet liver
Method in brief: (§5)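 Male Sprague-Dawley rats (180-210 g) were kept on a high-cholesterol diet for 1 week before and throughout treatment. Groups of n = 6 received drug in 0.25% methylcellulose orally twice daily for 14 days, or vehicle. After a 16-18 h fast, livers were excised at day +14 and homogenized in 0.1 M Tris-HCl pH 7.2 with 1.15% KCl. Lipids were extracted from 25% w/v homogenate and reported as g/100 g wet liver ± SD; groups compared by ANOVA and Duncan's test.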

[17] = system: Rattus norvegicus; assay: Effect of compound was measured on serum total cholesterol in male Dawley rats at the dose of 0.2 mmol/kg (day+7).; type: functional, organism-based; method in brief: as §2
[18] = Effect of compound on liver to body weight ratio in male Dawley rats at the dose of 0.2 mmol/kg; type: functional
Method in brief: (§6)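 Male Sprague-Dawley rats (180-210 g) were kept on a cholesterol-rich diet and dosed orally twice daily for 14 days in 0.25% methylcellulose; vehicle controls received the same; n = 6 per group. After a 16-18 h fast, rats were exsanguinated at day +14. Livers were removed, rinsed in ice-cold buffer, blotted and weighed, and related to body weight. Data were analysed by repeated-measures ANOVA with Duncan's multiple range test.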

[19] = Effect of compound was measured on serum heparin-MnCl2 precipated ipoprotein Dawley rats at 0.4 mmol/kg dose(day-1).; type: functional; method in brief: as §4
[20] = system: Rattus norvegicus; assay: Effect of compound was measured on serum total cholesterol in male Dawley rats at the dose of 0.2 mmol/kg (day+4).; type: functional, organism-based; method in brief: as §2
[21] = Effect of compound was measured on serum heparin-MnCl2 precipated ipoprotein Dawley rats at 0.4 mmol/kg dose(day+7).; type: functional; method in brief: as §4
[22] = Effect of compound was measured on serum heparin-MnCl2 precipated ipoprotein Dawley rats at 0.4 mmol/kg dose(day+4).; type: functional; method in brief: as §4
[23] = system: Rattus norvegicus; assay: Effect of compound was measured on serum total cholesterol in male Dawley rats at the dose of 0.2 mmol/kg (day+14).; type: functional, organism-based; method in brief: as §2
[24] = Effect of compound on liver to body weight ratio in male Dawley rats at the dose of 0.4 mmol/kg; type: functional; method in brief: as §6
[25] = system: Rattus norvegicus; assay: Effect of compound was measured on serum total triglycerides in male Dawley rats at the dose of 0.2 mmol/kg (day+7).; type: functional, organism-based; method in brief: as §1
[26] = Effect of compound was measured on serum heparin-MnCl2 precipated ipoprotein Dawley rats at 0.2 mmol/kg dose(day-1).; type: functional; method in brief: as §4
[27] = system: Rattus norvegicus; assay: Effect of compound was measured on serum alpha-lipoprotein in male Dawley rats at the dose of 0.4 mmol/kg (day14).; type: functional; method in brief: as §3
[28] = system: Rattus norvegicus; assay: Effect of compound was measured on serum total triglycerides in male Dawley rats at the dose of 0.4 mmol/kg (day+7).; type: functional, organism-based; method in brief: as §1
[29] = system: Rattus norvegicus; assay: Effect of compound was measured on serum total cholesterol in male Dawley rats at the dose of 0.4 mmol/kg (day+4).; type: functional, organism-based; method in brief: as §2
[30] = system: Rattus norvegicus; assay: Effect of compound was measured on serum alpha-lipoprotein in male Dawley rats at the dose of 0.2 mmol/kg (day+7).; type: functional; method in brief: as §3
[31] = system: Rattus norvegicus; assay: Effect of compound was measured on serum total triglycerides in male Dawley rats at the dose of 0.2 mmol/kg (day-1).; type: functional, organism-based; method in brief: as §1
[32] = system: Rattus norvegicus; assay: Effect of compound was measured on serum total cholesterol in male Dawley rats at the dose of 0.2 mmol/kg (day+10).; type: functional, organism-based; method in brief: as §2
[33] = Effect of compound was measured on serum heparin-MnCl2 precipated ipoprotein Dawley rats at 0.2 mmol/kg dose(day+10).; type: functional; method in brief: as §4
[34] = system: Rattus norvegicus; assay: Effect of compound on liver CH levels in male Dawley rats at the dose of 0.2 mmol/kg; type: functional; method in brief: as §5
[35] = Effect of compound was measured on serum heparin-MnCl2 precipated ipoprotein Dawley rats at 0.2 mmol/kg dose(day+4).; type: functional; method in brief: as §4
[36] = system: Rattus norvegicus; assay: Effect of compound was measured on serum total triglycerides in male Dawley rats at the dose of 0.4 mmol/kg (day+14).; type: functional, organism-based; method in brief: as §1
[37] = system: Rattus norvegicus; assay: Effect of compound was measured on serum alpha-lipoprotein in male Dawley rats at the dose of 0.4 mmol/kg (day+4).; type: functional; method in brief: as §3
[38] = system: Rattus norvegicus; assay: Effect of compound was measured on serum alpha-lipoprotein in male Dawley rats at the dose of 0.4 mmol/kg (day+10).; type: functional; method in brief: as §3
[39] = Effect of compound was measured on serum heparin-MnCl2 precipated ipoprotein Dawley rats at 0.4 mmol/kg dose(day+14).; type: functional; method in brief: as §4
[40] = system: Rattus norvegicus; assay: Effect of compound was measured on serum total triglycerides in male Dawley rats at the dose of 0.4 mmol/kg (day+4); type: functional, organism-based; method in brief: as §1
[41] = system: Rattus norvegicus; assay: Effect of compound was measured on serum alpha-lipoprotein in male Dawley rats at the dose of 0.4 mmol/kg (day-1).; type: functional; method in brief: as §3
[42] = system: Rattus norvegicus; assay: Effect of compound on liver CH levels in male Dawley rats at the dose of 0.4 mmol/kg; type: functional; parameters: unit: g/100 g wet liver; method in brief: as §5
[43] = system: Rattus norvegicus; assay: Effect of compound was measured on serum alpha-lipoprotein in male Dawley rats at the dose of 0.4 mmol/kg (day+7).; type: functional; method in brief: as §3
[44] = system: Rattus norvegicus; assay: Effect of compound was measured on serum alpha-lipoprotein in male Dawley rats at the dose of 0.2 mmol/kg (day+10).; type: functional; method in brief: as §3
[45] = system: Rattus norvegicus; assay: Effect of compound was measured on serum total cholesterol in male Dawley rats at the dose of 0.4 mmol/kg (day-1).; type: functional, organism-based; method in brief: as §2
[46] = system: Rattus norvegicus; assay: Effect of compound on liver TG levels in male Dawley rats at the dose of 0.2 mmol/kg; type: functional; method in brief: as §5

In the case of `O=C1C(O)=C(O)OC1c1ccc(Cl)cc1` (stereo unspecified), the Serum total triglycerides [1] is reported as 193 mg/dL, the serum total cholesterol [2] is reported as 135 mg/dL and the serum total cholesterol [3] is reported as 138 mg/dL. It also gave an Alpha-lipoprotein cholesterol [4] of 48.5 mg/dL, a Ratio [5] of 2.2 and a Serum total triglycerides [6] of 251 mg/dL. For the same compound, the serum total cholesterol [7] was 125 mg/dL, the Serum total triglycerides [8] was 193 mg/dL and the Alpha-lipoprotein cholesterol [9] was 43.8 mg/dL. For the same compound, the serum total cholesterol [10] was 276 mg/dL, the Ratio [11] was 1.75 and the Alpha-lipoprotein cholesterol [12] was 40.8 mg/dL. It also gave a Serum total triglycerides [13] of 139 mg/dL, a Ratio [14] of 4.03 and a Serum total triglycerides [15] of 148 mg/dL. The “Liver TG” value [16] was 5.08, the serum total cholesterol [17] was 204 mg/dL and the Ratio [18] was 3.8. It also gave a Ratio [19] of 3.96, a serum total cholesterol [20] of 195 mg/dL and a Ratio [21] of 1.74. The Ratio [22] was 2.79, the serum total cholesterol [23] was 145 mg/dL and the Ratio [24] was 3.6. It also gave a Serum total triglycerides [25] of 204 mg/dL, a Ratio [26] of 6.03 and an Alpha-lipoprotein cholesterol [27] of 61 mg/dL. It also gave a Serum total triglycerides [28] of 147 mg/dL, a serum total cholesterol [29] of 154 mg/dL and an Alpha-lipoprotein cholesterol [30] of 42.5 mg/dL. The Serum total triglycerides [31] was 313 mg/dL, the serum total cholesterol [32] was 161 mg/dL and the Ratio [33] was 3.33. For the same compound, the “Liver CH levels” value [34] was 3.28, the Ratio [35] was 3.72 and the Serum total triglycerides [36] was 87.8 mg/dL. It also gave an Alpha-lipoprotein cholesterol [37] of 41.8 mg/dL, an Alpha-lipoprotein cholesterol [38] of 52.2 mg/dL and a Ratio [39] of 1.39. The Serum total triglycerides [40] was 167 mg/dL, the Alpha-lipoprotein cholesterol [41] was 39.7 mg/dL and the “Liver CH levels” value [42] was 2.93. For the same compound, the Alpha-lipoprotein cholesterol [43] was 46 mg/dL, the Alpha-lipoprotein cholesterol [44] was 38.8 mg/dL and the serum total cholesterol [45] was 196 mg/dL. The “Liver TG” value [46] was 4.82.
